The values that follow come from ChEMBL document CHEMBL3400107, “Synthesis, structure-activity relationships, and anticonvulsant activities of 2-amino-4H-pyrido[3,2-e][1,3]thiazin-4-one derivatives as orally active AMPA receptor antagonists” (Bioorg Med Chem, 2015).

The structures appear in SMILES notation. A value given as a limit tells only on which side of the number the result lay.

Data set [1] has as its system Neuron. Kind of data set: Inhibition of kainate-induced neurotoxicity in primary rat hippocampal neurons at 10 uM after 24 hrs by LDH assay. The class given is functional. A digest of the protocol: (§1)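 Hippocampal cultures from embryonic day 18–20 Wistar rats, used after 8 or 9 days in vitro. Compounds added together with 300 µM kainate. Neuronal injury measured 24 h later as LDH release into the medium. Values are IC50 (concentration for 50% inhibition) or percent inhibition at 10 µM.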

In data set [2] the test system is Neuron. Kind of data set: Inhibition of kainate-induced neurotoxicity in primary rat hippocampal neurons after 24 hrs by LDH assay. The data set is classed as functional, cell-based. The gist of the method: as §1
In the next data set the test system is Mus musculus. Kind of data set: Anticonvulsant activity in po dosed ICR mouse assessed as protection from maximal electroshock-induced seizure measured after 60 mins post dose. The note with it: 1 h. The class given is functional. A digest of the protocol:
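Compounds given orally to mice; 60 min later corneal electroshock applied (50 mA, 0.2 s, 50 Hz). Protection scored as absence of tonic extension. ED50 calculated by probit method, with 95% confidence intervals.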

Data set [3] can be described thus: AUC(infinity) in rat at 1 mg/kg, iv. The data set is classed as ADME, organism-based. Set-up: time infinity, dose 1 mg/kg, route intravenous. To be noted: plasma.
The nature of data set [4]: Oral bioavailability in rat at 1 mg/kg. The class given is ADME, organism-based. The note with it: in vivo.
Data set [5] is described as follows: Cmax in rat at 1 mg/kg, po. The data set is classed as ADME, organism-based. Set-up: dose 1 mg/kg, route oral. To be noted: in vivo.
The nature of data set [6]: Half life in rat at 1 mg/kg, iv. Also noted: dose 1 mg/kg, route intravenous. The class given is ADME, organism-based. To be noted: in vivo.
Data set [7] in a line: Half life in rat at 1 mg/kg, po. Also noted: dose 1 mg/kg, route oral. To be noted: in vivo. The data set is classed as ADME, organism-based.
Data set [8] in a line: Volume of distribution at steady state in rat at 1 mg/kg, iv. The class given is ADME, organism-based. Also noted: dose 1 mg/kg, route intravenous. The note with it: in vivo, read-out: Vdss.
The nature of data set [9]: Total clearance in rat at 1 mg/kg, iv. The class given is ADME, organism-based. Set-up: dose 1 mg/kg, route intravenous. To be noted: in vivo.
A short description of data set [10]: AUC(infinity) in rat at 1 mg/kg, po. The data set is classed as ADME, organism-based. Set-up: time infinity, dose 1 mg/kg, route oral. To be noted: plasma.
The nature of data set [11]: Tmax in rat at 1 mg/kg, po. The data set is classed as ADME, organism-based. Set-up: dose 1 mg/kg, route oral. The note with it: in vivo.

One may read the inhibition as the drop in the measured response relative to a control, in per cent. High values mean a strong effect, low ones a weak effect. `CN(c1ccccc1)c1nc(=O)c2cccnc2s1` displayed an inhibition at 10 µM with Neuron [1] of 43%.

Compound `CN(c1cccnc1)c1nc(=O)c2cccnc2s1` yielded an inhibition at 10 µM in the data set with Neuron [1] of 18%.

With `CN(c1nc(=O)c2cccnc2s1)C1CCCCC1`, the inhibition at 10 µM with Neuron [1] is 16%.

Turning to `Cc1ccccc1N(C)c1nc(=O)c2cccnc2s1`, 10 µM produced 4% inhibition in the data set on Neuron [1].

Usually IC50 stands for the concentration needed to halve the response being measured. Higher therefore signals a need for much substance. In the data set on Neuron [2], `Cc1ccc(N(C)c2nc(=O)c3cccnc3s2)cc1` displayed an IC50 of 10000 nM.

By ED50 is commonly meant the midpoint of the dose-response relation. For `CN(c1ccc(F)cc1)c1nc(=O)c2cccnc2s1`, inhibition in the data set with Neuron [2] was half-maximal at 7200 nM (IC50). Further, the 50% effective dose (ED50) with Mus musculus is 15.3 mg/kg.

For orientation: AUC(0-inf) means total exposure, with the tail of the curve extrapolated. Low readings indicate low exposure, high ones high exposure. As usually defined, the bioavailability is dose-corrected exposure relative to a reference, in per cent. A high value points to much systemic uptake. Broadly, the Cmax is the highest concentration seen after dosing. For orientation: half-life means the time in which the quantity being followed falls by half. A high value points to slow decline. As usually defined, the clearance is the rate of elimination divided by the concentration. A high value points to a high capacity for elimination. A word on the Tmax: it is the time at which the peak concentration occurs. Regarding `CN(c1ccc(Cl)cc1)c1nc(=O)c2cccnc2s1`, the results for the AUC(0-inf) in data set [3] and in data set [10] were 542 ng·h/mL and 472 ng·h/mL, respectively. In [4], the bioavailability amounted to 87.1%. Moreover, the concentration in data set [5] peaked (Cmax) at 425 ng/mL. In addition, the figures for the half-life in [6] and in [7] were 26.4 min and 34.8 min, respectively. Further, the Vd in [8] stood at 1.18 L/kg. This compound showed a clearance in [9] of 30.8 mL/min/kg. Moreover, in the data set on Neuron [2], inhibition was half-maximal at 2000 nM (IC50). For the same compound, the ED50 in the data set with Mus musculus turned out to be 7.4 mg/kg. The Tmax in data set [11] was 15 min.

With `CN(c1ccc(Br)cc1)c1nc(=O)c2cccnc2s1`, the IC50 in the data set on Neuron [2] worked out at 1000 nM. Also, the ED50 with Mus musculus stood at 23.1 mg/kg.

For `CN(c1ccc(C(F)(F)F)cc1)c1nc(=O)c2cccnc2s1`, in the data set on Neuron [2], the IC50 was determined as 2000 nM.

The compound `COc1ccc(N(C)c2nc(=O)c3cccnc3s2)cc1` registered an IC50 in the data set on Neuron [2] of 3400 nM.

For the compound `CN(c1ccc(OC(F)(F)F)cc1)c1nc(=O)c2cccnc2s1`, the IC50 with Neuron [2] was 2100 nM. For the same compound, the median effective dose (ED50) in the data set on Mus musculus turned out to be 25.2 mg/kg.

`CN(c1ccc([N+](=O)[O-])cc1)c1nc(=O)c2cccnc2s1` displayed an inhibition at 10 µM in the data set on Neuron [1] of 38%.

Compound `CN(c1ccc(N)cc1)c1nc(=O)c2cccnc2s1` returned an inhibition at 10 µM with Neuron [1] of 19%.

As to `CCOC(=O)c1ccc(N(C)c2nc(=O)c3cccnc3s2)cc1`, the inhibition at 10 µM with Neuron [1] worked out at 29%.

Turning to `CN(c1ccc(C(=O)O)cc1)c1nc(=O)c2cccnc2s1`, 10 µM produced 0% inhibition in the data set with Neuron [1].

`CN(c1ccc(C2CCCCC2)cc1)c1nc(=O)c2cccnc2s1`: at 10 µM the inhibition in the data set on Neuron [1] was 29%.

In the data set on Neuron [2], `CN(c1ccc2c(c1)CCC2)c1nc(=O)c2cccnc2s1` returned an IC50 of 1300 nM.

Compound `CN(c1ccc2sccc2c1)c1nc(=O)c2cccnc2s1` yielded an IC50 in the data set with Neuron [2] of 400 nM.

Turning to `CCN(c1cccc(OC)c1)c1nc(=O)c2cccnc2s1`, half-maximal inhibition in the data set with Neuron [2] (IC50) was put at 3800 nM.

In turn, `CCN(c1ccc(OC)cc1)c1nc(=O)c2cccnc2s1` came in with an IC50 with Neuron [2] of 2800 nM.

For `CCN(c1ccc(OC)c(OC)c1)c1nc(=O)c2cccnc2s1`, the inhibition at 10 µM in the data set on Neuron [1] amounted to 25%.

In the data set with Neuron [2], `CCN(c1ccc2c(c1)OCO2)c1nc(=O)c2cccnc2s1` gave an IC50 of 400 nM. Moreover, the ED50 in the data set with Mus musculus came to 38.9 mg/kg.

`CCN(c1ccc2c(c1)OCCO2)c1nc(=O)c2cccnc2s1` displayed an IC50 in the data set on Neuron [2] of 600 nM.

As to `CN(c1ccc(Cl)cc1)c1nc(=O)c2ccccc2s1`, in the data set on Neuron [2], the IC50 worked out at 6500 nM.

For `CN(c1ccc(Cl)cc1)c1nc(=O)c2sccc2s1`, the IC50 in the data set on Neuron [2] was found to be 5400 nM.

`CN(c1ccc(Cl)cc1)c1nc(=O)c2ccncc2s1` registered an inhibition at 10 µM in the data set with Neuron [1] of 4%.

Take `CN(c1ccc(Cl)cc1)c1nc(=O)c2cnccc2s1`: at 10 µM the inhibition in the data set with Neuron [1] was 2%.

Consider `Cc1ccc2c(=O)nc(N(C)c3ccc(Cl)cc3)sc2n1`, for which 10 µM produced 0% inhibition in the data set on Neuron [1].

For the compound `CN(c1ccc(Cl)cc1)c1nc(=O)c2ccccc2o1`, the inhibition at 10 µM in the data set with Neuron [1] amounted to 28%.

In the case of `Cl.O=c1[nH]c2cc(-n3ccnc3)c([N+](=O)[O-])cc2[nH]c1=O`, the ED50 with Mus musculus is greater than 100 mg/kg.

Consider `C=CCN(c1ccc(C)cc1)c1nc(=O)c2cccnc2s1`, for which the half-inhibitory concentration (IC50) in the data set with Neuron [2] worked out at 9000 nM.

On to `CN(Cc1ccccc1)c1nc(=O)c2cccnc2s1`, for which, in the data set with Neuron [1], the inhibition at 10 µM worked out at 0%.

In the data set on Neuron [1], `CN(c1ccsc1)c1nc(=O)c2cccnc2s1` registered an inhibition at 10 µM of 28%.

In the data set on Neuron [2], `CC(=O)N1N=C(c2ccc(N)cc2)c2cc3c(cc2C[C@H]1C)OCO3` [TALAMPANEL] showed an IC50 of 6000 nM. Moreover, the ED50 with Mus musculus turned out to be 4.2 mg/kg.
